In the library only some 1.5% were active in any assay of this set; here they are far more common.
C8 TRAIL sens: viability loss with TRAIL in NB7+C8 cells, primary screen, TRAIL sensitizer project, cell-based, ATPlite luminescence | inhibition (viability loss, TRAIL sensitization), % at 10 µM | actives 1% (n = 360,000);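 active = compounds causing at least 50% loss of cell viability in the single-dose screen, relative to plate controls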
FLuc act counter: FLuc activators, initial screening, artefact control for FLuc-dependent activation tests, biochemical, ATPlite luminescence; Luciferin 4-monooxygenase (Photinus pyralis), P08659; ATPlite luciferase biochemical, 10 min; 0 = ATP-free wells, 1 = DMSO control; activation factor at 10 µM; 200,000 tested, under 10 active; AID 1027, 2008;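 active = luciferase activation factor, scaled between plate controls, of at least 2 with compound at 10 µM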
Target sequence (P08659 whole entry, looked up): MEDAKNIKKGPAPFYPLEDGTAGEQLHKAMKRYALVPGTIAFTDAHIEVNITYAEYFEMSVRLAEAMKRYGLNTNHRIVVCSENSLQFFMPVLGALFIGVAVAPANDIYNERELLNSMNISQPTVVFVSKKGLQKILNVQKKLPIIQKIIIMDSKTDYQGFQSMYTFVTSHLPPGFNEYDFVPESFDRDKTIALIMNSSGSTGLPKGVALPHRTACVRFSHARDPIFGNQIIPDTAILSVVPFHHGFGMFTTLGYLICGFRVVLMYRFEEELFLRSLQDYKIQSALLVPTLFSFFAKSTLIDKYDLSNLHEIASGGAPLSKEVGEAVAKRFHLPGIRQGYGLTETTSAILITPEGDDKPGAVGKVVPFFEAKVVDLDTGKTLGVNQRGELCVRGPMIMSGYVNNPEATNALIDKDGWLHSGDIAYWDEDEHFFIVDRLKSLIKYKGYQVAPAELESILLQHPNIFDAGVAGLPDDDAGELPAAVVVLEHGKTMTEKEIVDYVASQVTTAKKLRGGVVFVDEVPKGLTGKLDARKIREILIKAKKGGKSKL
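Assay system: Luciferase/luciferin detection reagent, cell-free biochemical luciferase assay / Read-out: luciferase activation / Benchmarks: No-ATP low control, compound-free enzyme-plus-ATP high control / Medium: PBS buffer for ATP / Detection: luminescence measurement of luciferase light output / Schedule: 10 min at ambient temperature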
PPC-1+TRAIL kill: compounds killing PPC-1 cancer cells with TRAIL present, primary screen, TRAIL potentiator project, ATPLite luminescence, uHTS. PPC-1 cells + TRAIL, ATPLite viability luminescence. cell killing (% activity), % at 4 µM or 5 µM. actives 0.41% (n = 220,000). AID 1443, 2008;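 active = cell killing above 50% in the first pass at 4 µM, then a duplicate retest at 5 µM averaging 50% or more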;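 also: plate controls were cells with TRAIL plus DMSO for no effect and medium-only wells lacking cells for full effect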
FLuc inh counter: firefly luciferase enzyme inhibitors, primary screen, artefact control for luciferase-based inhibitor screens, biochemical, luminescence, ATPLite; 10 min; inhibition, % at 10 µM; actives 1.5% (n = 200,000); Luciferin 4-monooxygenase (Photinus pyralis), P08659;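 active = inhibition above about 50% when tested at 10 µM, limit read from the data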
PPC1 cytotox: cytotoxicity in PPC-1 cells, confirmation, cytotoxicity control for TRAIL apoptosis potentiator project, cell-based, ATP content luminescence; actives 50% (n = 1,200); shares compounds with PPC-1+TRAIL kill; PPC-1 viability, ATPlite luminescence, overnight; cytotoxicity, % at 5 µM; AID 1447, 2008;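 active = reconfirmed compounds whose average cytotoxicity reaches 50% or more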;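 also: 0% = DMSO-treated cells and 100% = wells holding medium but no cells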
* hit, by the source's call; x = no result given.

SMILES | C8 TRAIL sens | FLuc act counter | PPC-1+TRAIL kill | FLuc inh counter | others
CCCCCCCCn1ccc(=N)cc1 | 30 | x | 31 | x
Nc1ccc(-c2nc3ccc(N)cc3o2)cc1 | 68* | 0.1 | 44 | 87* | PPC1 cytotox=45
CC(=O)N1CCN(c2ccccc2NC(=O)COc2ccc(Cl)cc2Cl)CC1 | -2 | 1.1 | 7 | -8 | PPC1 cytotox=10
O=C(COC(=O)c1cc([N+](=O)[O-])ccc1Cl)NCCc1ccccc1 | -23 | x | x | x
Cc1ccc(-n2nnc(-c3nccs3)n2)cc1 | 87* | 0 | 82* | 96* | PPC1 cytotox=82*
CC(C)(C)C(=O)N1CCc2cc(-c3csc(N)n3)ccc21 | 87* | 0 | 82* | 96* | PPC1 cytotox=83*
COc1cccc(C(=O)Nc2ccc(NC(=O)C(C)(C)C)cn2)c1 | 77* | 0.1 | 71* | 88* | PPC1 cytotox=73*
O=C(CCl)N=c1sccn1Cc1cccc2ccccc12 | 95* | 1 | 97* | 0 | PPC1 cytotox=98*
Clc1ccc2nc(-c3ccccc3)cn2c1 | 63* | x | x | x
CCn1c(/C=C/c2ccccc2)nc2ccccc21 | 72* | 0.1 | 66* | 87* | PPC1 cytotox=68*
Clc1ccc2nc(-c3ccc4c(c3)OCO4)cn2c1 | 79* | 0.1 | 80* | 93* | PPC1 cytotox=74*
O=C1C(=C2SCCCS2)CC/C1=C\c1ccc(F)cc1 | 84* | 0.1 | 90* | 93* | PPC1 cytotox=90*
O=C(CN1C(=O)NC2(CCCCCC2)C1=O)NCCc1ccc(F)cc1 | -3 | x | x | x
O=C(Nc1ncc([N+](=O)[O-])s1)c1ccc2c(c1)OCO2 | 68* | x | x | x
CC(C)n1c(-c2ccc(N(C)C)cc2)nc2ccccc21 | 42 | 0.6 | 14 | 42
O=c1c2c(-c3ccccc3)csc2nc2c3ccccc3c(NCCN3CCOCC3)nn12 | 72* | 1 | -6 | 0 | PPC1 cytotox=6
COc1ccccc1NC(=O)CSc1nnc(NC(=O)C2CC2)s1 | 11 | x | x | x
CC(C)(C)NS(=O)(=O)c1ccc(OCC(=O)NCC2CCCO2)cc1 (centres undefined) | -14 | x | x | x
Cc1c(Cl)cnc(NC(=O)COC(=O)c2cccc(S(=O)(=O)N3CCc4ccccc4C3)c2)c1Cl | -4 | 1 | 27 | -3
CCn1c(-c2cc(-c3cc(OC)ccc3OC)nc3ccccc23)n[nH]c1=S | 1 | 1.1 | 8 | -6
CC1(C)CC(=O)c2sc(NC(=O)c3cccs3)nc2C1 | 85* | 0.1 | 77* | 95* | PPC1 cytotox=77*
Cc1cccc(C(C)C)c1-n1nnnc1-c1ccccc1 | 3 | 1.1 | -5 | -10
COc1cc(SC)ccc1C(=O)Nc1ccc2c(c1)OCO2 | 38 | 0.3 | 42 | 72* | PPC1 cytotox=40
Cc1nc2cc(NC(=O)Nc3cccc4ccccc34)ccc2n1C | 48 | 0.4 | 34 | 56* | PPC1 cytotox=35
Cc1cc(NC(=O)Nc2cc(F)ccc2C)n(C)n1 | -14 | x | x | x
SMILES | C8 TRAIL sens | FLuc act counter | PPC-1+TRAIL kill | FLuc inh counter | others
O=C(Nc1ccc(N2CCOCC2)cc1)c1cn2ccccc2n1 | 81* | 0.1 | 81* | 93* | PPC1 cytotox=82*
COc1cc(C2Nc3ccccc3C(=O)N2c2ccccc2OC)ccc1O (centres undefined) | 3 | 1 | 14 | -2
Nc1nc(CCl)nc(Nc2ccccc2)n1 | 9 | 0.9 | 24 | 7
CCc1nn(CC(=O)NCCCN2CCc3ccccc3C2)c(=O)c2cc3sccc3n12 | 0 | 1 | 31 | 0
CCOC(=O)c1nnn(-c2ccccc2)c1C | -18 | 1 | 8 | 0
Cc1cc(C(=O)Nc2ccc3c(c2)OCCO3)co1 | 48 | 0.2 | 44 | 75* | PPC1 cytotox=40
COc1cccc(-c2noc(CCC(=O)NC3CCCCC3)n2)c1 | 21 | 1 | -1 | -4 | PPC1 cytotox=5
CCOC(=O)N1CCC(N2C(=O)c3ccccc3C2Nc2cc(OC)c(OC)c(OC)c2)CC1 (centres undefined) | -34 | 1.1 | 4 | -8
Cc1ccc(N/C(N)=N/c2nc(C)cc(N3CCCCC3)n2)c(C)c1 | 40 | 1 | 20 | -5 | PPC1 cytotox=22
Cc1ccc(OCc2nnc(SCC(=O)Nc3ccc4c(c3)OCCO4)n2Cc2ccco2)cc1 | -8 | 1.1 | 7 | -5
CC(C)CCN(C(=O)c1csnn1)C(C(=O)NC1CCCC1)c1ccc(F)cc1 (centres undefined) | -20 | x | x | x
Cc1ccc(C(=O)NNC(=O)c2ccco2)cc1 | 27 | 0.4 | 25 | 57*
CCc1ccc(-c2ccc(SCC(=O)NCC3CCCO3)nn2)cc1 (centres undefined) | 59* | 0.2 | 46 | 80* | PPC1 cytotox=49
O=C(Nc1nonc1NC(=O)C1CCCCC1)C1CCCCC1 | -3 | 1 | 1 | -5 | PPC1 cytotox=3
CCn1nc(NS(=O)(=O)c2ccc(NC(C)=O)cc2)c2cc3ccccc3nc21 | -6 | x | x | x
Cc1ccc(C(=O)/C=C/Nc2cccc(O)c2)cc1 | 83* | 0 | 88* | 96* | PPC1 cytotox=88*
CCCS(=O)(=O)N1CCC(C(=O)NCCCOC)CC1 | 2 | 1.1 | 22 | -6
O=C1C(=Cc2cccs2)Oc2ccccc21 | -12 | x | x | x
CCOC(=O)c1c(N)sc(C(=O)Nc2ccc3c(c2)OCO3)c1C | 78* | 0.1 | 71* | 90* | PPC1 cytotox=77*
O=c1ccc(-c2nc3ccccc3n2Cc2ccccc2Cl)c[nH]1 | -1 | 1 | 14 | -4
O=C(COC(=O)c1cccc(S(=O)(=O)NCc2ccccc2)c1)c1ccc2c(c1)OCCO2 | 0 | 0.5 | 30 | 54*
COc1cc(/C=C(/C#N)c2nc3ccccc3[nH]2)ccc1OCC(=O)Nc1ccccc1C | 87* | 1 | 19 | -2 | PPC1 cytotox=-2
C#CCN(C[C@@H]1[C@@H](OC(=O)NCCCCCC)[C@@H](OC(=O)NCCCCCC)Cn2c(=O)ccc(=O)n21)S(=O)(=O)c1ccc(C)cc1 | 89* | x | x | x
Cc1cc(OCC(O)CN2CCN(CCO)CC2)ccc1C(C)C (centres undefined) | -12 | 1 | -15 | -1
COc1ccccc1-n1c(C)cc(/C=C2/C(=N)N3C(=NC2=O)SN=C3S(C)(=O)=O)c1C | 58* | 0.1 | 47 | 87* | PPC1 cytotox=55*
COc1ccc2nc(N=Nc3ccc(N(C)C)cc3)sc2c1 | 94* | 0.1 | 90* | 95* | PPC1 cytotox=90*
CCOc1ccc(CCNC(=O)CCc2nc(-c3ccc(C)cc3)no2)cc1OCC | -2 | 1 | -15 | -2
CS(=O)(=O)c1ccc2nc(NC(=O)c3ccco3)sc2c1 | 57* | 0.2 | 46 | 77* | PPC1 cytotox=50
NC(=O)c1ccccc1N/C=C/C(=O)c1ccc(Cl)cc1 | 88* | 0.1 | 84* | 94* | PPC1 cytotox=84*
CCN1CCN(c2ccc(S(=O)(=O)N3CCOCC3)cc2NC(=O)c2cccc([N+](=O)[O-])c2)CC1 | -13 | x | x | x

Assay outcomes from PubChem.
